Key:
[1] = format: physicochemical; conditions: reaction at 37°C, gel apparatus up to 55°C
Outline: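 Stability inferred from a single-turnover incorporation time course using HIV-1 RT (250 nM) and D23/D36 primer/template (50 nM). The test triphosphate (150 μM) and a dTTP reference (100 μM) were run in parallel at 37°C and sampled at 0, 30 s, 5, 10, 30 and 60 min. Products were resolved on denaturing acrylamide gel (apparatus up to 55°C), comparing band mobility.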

[2] = tested on: HIV-1; conditions: MT-2 cell culture

| Structure (SMILES) | Stability (in words) [1] | Antiviral activity in cell culture (in words) [2] |
| --- | --- | --- |
| Cc1cc(C#CCOCCOCCOCCOCCOCC#Cc2cn([C@H]3C=C[C@@H](COP(=O)(O)OP(=O)(O)OP(=O)(O)O)O3)c(=O)[nH]c2=O)cc(C)c1Oc1ccnc(Nc2ccc(C#N)cc2)n1 [d4TTP-4PEG-TMC] | increased compound stability |  |
| CC(C)=CCN1Cc2c(OCCOCCOCCOCCOC(=O)CCc3cn([C@H]4C=C[C@@H](CO)O4)c(=O)[nH]c3=O)ccc3[nH]c(=S)n(c23)C[C@@H]1C [Compound 16a] |  | most inhibitory |

From paper PMC3580853 (Bioorganic & medicinal chemistry letters, 2012)
